The text below walks through data of the array DNA melting data of Ke et al. (doi:10.1101/2024.01.08.574731).

A short description of data set [1]: melting temperature; fluorescence melt of hairpins on a sequencing array, two-state fit, raised by 9.35 °C to match UV melts. The settings on record: sodium 0.088 M. In a few lines:
(§1)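 To match UV melts, fitted temperatures were raised by 9.35 °C. These fits were bootstrapped two-state models that gave melting temperature and folding enthalpy, combined by inverse variance over four replicates. The input was normalised Cy3 fluorescence of library hairpins with annealed Cy3 and quencher oligos on a sequenced MiSeq flow cell, imaged in 50 mM Na-HEPES pH 8.0, 25 mM NaCl in 2.5 °C steps up to 60 °C.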

Data set [2] can be described thus: folding enthalpy; higher = less favourable; fluorescence melt of hairpins on a sequencing array, two-state fit. The settings on record: sodium 0.088 M. In a few lines:
as §1

For GATCCTAGAAAGGATC ((((((....)))))), the Tm in data set [1] is 48.5 °C. Besides, the folding enthalpy in data set [2] was -30.6 kcal/mol.

As to GATCCTAGCTAGGATC ((((((....)))))), the Tm in data set [1] worked out at 54.1 °C. Besides, the folding enthalpy in data set [2] is -56.9 kcal/mol.

GATCCTAGGTAGGATC ((((((....)))))): the Tm in data set [1] turned out to be 52.9 °C. In data set [2], the folding enthalpy was -38.7 kcal/mol.

On to GATCCTAGTAAGGATC ((((((....)))))), for which the Tm in data set [1] is 52.2 °C. For the same sequence, in data set [2], the folding enthalpy is -41.1 kcal/mol.

For the sequence GATCCTAGTAGGATC ((((((...)))))), the Tm in data set [1] worked out at 52.4 °C. For the same sequence, the folding enthalpy in data set [2] was -34.1 kcal/mol.

In the case of GATCCTAGTGAGGATC ((((((....)))))), the Tm in data set [1] worked out at 50.9 °C. Moreover, the folding enthalpy in data set [2] is -36.2 kcal/mol.

In the case of GATCCTAGTTAGGATC ((((((....)))))), the Tm in data set [1] was found to be 51.7 °C. Moreover, the folding enthalpy in data set [2] was -33.7 kcal/mol.

Take GATCCTATCAGGATC ((((((...)))))): the Tm in data set [1] is 57.2 °C. Moreover, in data set [2], the folding enthalpy was -35.7 kcal/mol.

On to GATCCTATTAGGATC ((((((...)))))), for which, in data set [1], the Tm was determined as 53.4 °C. In addition, the folding enthalpy in data set [2] was -34.6 kcal/mol.

As to GATCCTCACAAGGATC ((((((....)))))), the Tm in data set [1] is 53 °C. Further, in data set [2], the folding enthalpy was -33.6 kcal/mol.

For the sequence GATCCTCAGGAGGATC ((((((....)))))), the Tm in data set [1] came out at 55.2 °C. Also, in data set [2], the folding enthalpy was -30.9 kcal/mol.

In the case of GATCCTCCAAGGATC ((((((...)))))), the Tm in data set [1] was determined as 53.7 °C. Also, the folding enthalpy in data set [2] was -31.8 kcal/mol.

For the sequence GATCCTCCCAAGGATC ((((((....)))))), the Tm in data set [1] was determined as 53.1 °C. The folding enthalpy in data set [2] was -43.1 kcal/mol.

As to GATCCTCCCGAGGATC ((((((....)))))), the Tm in data set [1] worked out at 56.4 °C. Moreover, the folding enthalpy in data set [2] was -36.9 kcal/mol.

Consider GATCCTCCGGAGGATC ((((((....)))))), for which, in data set [1], the Tm stood at 55.1 °C. In addition, the folding enthalpy in data set [2] was -29.5 kcal/mol.

Regarding GATCCTCGTAGGATC ((((((...)))))), the Tm in data set [1] worked out at 54.5 °C. The folding enthalpy in data set [2] was -34.2 kcal/mol.

Turning to GATCCTCTACAGGATC ((((((....)))))), the Tm in data set [1] worked out at 51.8 °C. The folding enthalpy in data set [2] was -31.1 kcal/mol.

GATCCTCTCCAGGATC ((((((....)))))): in data set [1], the Tm amounted to 50.8 °C. Moreover, in data set [2], the folding enthalpy was -36.3 kcal/mol.

For the sequence GATCCTCTCTAGGATC ((((((....)))))), the Tm in data set [1] amounted to 51.6 °C. Moreover, the folding enthalpy in data set [2] is -38.2 kcal/mol.

In the case of GATCCTGAAAGGATC ((((((...)))))), the Tm in data set [1] amounted to 65.9 °C. Moreover, in data set [2], the folding enthalpy was -38.7 kcal/mol.

Regarding GATCCTGAAGAGGATC ((((((....)))))), the Tm in data set [1] amounted to 55.4 °C. In addition, the folding enthalpy in data set [2] was -36.2 kcal/mol.

With GATCCTGAGAGGATC ((((((...)))))), the Tm in data set [1] is 50.7 °C. In addition, the folding enthalpy in data set [2] was -31.1 kcal/mol.

In the case of GATCCTGCAAAGGATC ((((((....)))))), in data set [1], the Tm worked out at 61.3 °C. In addition, the folding enthalpy in data set [2] is -34.6 kcal/mol.

As to GATCCTGCGAAGGATC ((((((....)))))), in data set [1], the Tm was 59.5 °C. Moreover, the folding enthalpy in data set [2] is -42.6 kcal/mol.

Turning to GATCCTGCGGAGGATC ((((((....)))))), the Tm in data set [1] stood at 50.3 °C. Moreover, the folding enthalpy in data set [2] is -37.1 kcal/mol.

Take GATCCTGGAAAGGATC ((((((....)))))): in data set [1], the Tm turned out to be 59.5 °C. For the same sequence, the folding enthalpy in data set [2] is -35.6 kcal/mol.

With GATCCTGGACAGGATC ((((((....)))))), in data set [1], the Tm turned out to be 57.5 °C. For the same sequence, the folding enthalpy in data set [2] was -36.4 kcal/mol.

In the case of GATCCTGTAAGGATC ((((((...)))))), the Tm in data set [1] came to 62 °C. In addition, the folding enthalpy in data set [2] was -37 kcal/mol.

Consider GATCCTGTATAGGATC ((((((....)))))), for which the Tm in data set [1] amounted to 59 °C. Also, in data set [2], the folding enthalpy is -41.6 kcal/mol.

With GATCCTGTCGAGGATC ((((((....)))))), the Tm in data set [1] was determined as 57.2 °C. For the same sequence, the folding enthalpy in data set [2] was -36.3 kcal/mol.

Regarding GATCCTGTGTAGGATC ((((((....)))))), the Tm in data set [1] was determined as 52.3 °C. Besides, the folding enthalpy in data set [2] is -31.5 kcal/mol.

On to GATCCTGTTGAGGATC ((((((....)))))), for which the Tm in data set [1] was 53.2 °C. Besides, the folding enthalpy in data set [2] is -33.9 kcal/mol.

For GATCCTTAGAGGATC ((((((...)))))), the Tm in data set [1] was determined as 50 °C. Further, the folding enthalpy in data set [2] was -28.3 kcal/mol.

GATCCTTATAAGGATC ((((((....)))))): the Tm in data set [1] is 53.9 °C. The folding enthalpy in data set [2] is -36 kcal/mol.

For GATCCTTATAGGATC ((((((...)))))), the Tm in data set [1] turned out to be 57.4 °C. The folding enthalpy in data set [2] is -32.5 kcal/mol.

As for GATCCTTCAAAGGATC ((((((....)))))), in data set [1], the Tm is 52.9 °C. The folding enthalpy in data set [2] was -33.5 kcal/mol.

As to GATCCTTCACAGGATC ((((((....)))))), in data set [1], the Tm turned out to be 51.7 °C. For the same sequence, the folding enthalpy in data set [2] is -34.7 kcal/mol.

As to GATCCTTCCAGGATC ((((((...)))))), in data set [1], the Tm was 57.2 °C. In data set [2], the folding enthalpy was -35.2 kcal/mol.
